Results on 20 molecules are retold here after PMC3565245 (Current Chemical Genomics, 2012).

Structures can show the parent of a compound that is named as a salt. Where two headings read alike, the source gives them in different places. A value given as a limit tells only on which side of the number the result lay.

One data set concerns the target T1, glCK (Giardia intestinalis, UniProt A8BB85).
T1 sequence (A8BB85 1-316): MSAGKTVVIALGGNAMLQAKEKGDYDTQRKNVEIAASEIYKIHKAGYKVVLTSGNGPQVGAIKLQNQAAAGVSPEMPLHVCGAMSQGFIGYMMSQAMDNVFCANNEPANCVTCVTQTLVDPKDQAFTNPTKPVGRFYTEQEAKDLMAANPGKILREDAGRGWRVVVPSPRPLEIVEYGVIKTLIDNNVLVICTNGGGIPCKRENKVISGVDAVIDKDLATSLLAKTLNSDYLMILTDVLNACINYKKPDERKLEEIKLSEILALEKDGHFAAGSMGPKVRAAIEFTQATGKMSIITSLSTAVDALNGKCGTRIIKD
Description: Absorbance-based carbamate kinase assay. Format: biochemical, Giardia lamblia. The essentials:
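Coupled absorbance assay at room temperature. glCK in 20 mM Tris-HCl pH 7.5 was preincubated 15 min with test compound (final 0.002, 0.02, 0.2, 1, 2, 20, 200 μM; enzyme final 5 nM). It was then added to substrate mix (ADP, carbamoyl phosphate, final 40 µM; 30 mM MgCl2, glucose, NADP, hexokinase, G6P dehydrogenase). NADPH was followed at 340 nm, and IC50 was derived from initial velocities.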

The subject of another data set is Giardia infection. Conditions: cited from earlier work.
In data set [1] the target is T2, Giardia lamblia carbamate kinase (glCK) (Giardia intestinalis, UniProt A8BB85).
T2 sequence (A8BB85 1-316): T1 sequence (A8BB85 1-316)
Description: Luminescence-based carbamate kinase assay in 1536-well format. Conditions: for Efficacy (% Inhibition): maximal response of the fitted curve, luminescence assay. Format: biochemical. The essentials: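 Reaction was started with ADP/carbamoyl phosphate (final 150 µM) plus ATPLite and run 20 min at room temperature before the luminescence read. Data were normalized to DMSO and no-enzyme wells, pattern-corrected, and Hill-fitted for IC50 and efficacy.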

The subject of another data set is Giardia. Conditions: maximum screening concentration of 38.3 µM; cited from earlier work.
Another data set has as its system giardiasis. Conditions: giardiasis standard of care; cited from earlier work.
Substrate in data set [2]: Nc1ncnc2c1ncn2[C@@H]1O[C@H](COP(=O)(O)OP(=O)(O)O)[C@@H](O)[C@H]1O
Kind of data set: Steady-state kinetics of glCK, luminescence assay in 384-well format. Format: biochemical, Giardia lamblia. Conditions: other: room temperature, substrate of glCK; pH 8.0.

[3] abbreviates: IC50 Luminescence Assay, Table 3, secondary assay comparison.

A word on the IC50: it is the concentration that gives 50% inhibition. Take `CN(C)C(=S)SSC(=S)N(C)C` [Thiram]: the IC50 stood at 640 nM against glCK; 4100 nM in data set [1] (IC50, values of the running text, chelator class); 4110 nM in data set [1] (setting [3]). In addition, in the data set on Giardia infection, the “anti-giardial activities in a mouse model” value is listed as “anti-giardial activities”. Further, in data set [1], the “Efficacy (% Inhibition)” value is 92.3%. Moreover, in the data set on Giardia, the “activity in Giardia killing screen (>30% reduction in ATP content)” value (“activity … (>30% reduction in ATP content)” below) was “active”.
`O=C(O)c1cc(O)c(O)c(O)c1` [Gallic acid]: the IC50 against glCK was found to be 11400 nM; in data set [1] (setting [3]), 650 nM. Besides, the “Efficacy (% Inhibition)” value in data set [1] stood at 89.2%.
In the case of `O=C(O)Cc1ccc(O)c(O)c1` [3,4-Dihydroxyphenylacetic acid], the values for the IC50 (against glCK; in data set [1] (setting [3])) were 11700 nM and 6510 nM, respectively. Besides, in data set [1], the “Efficacy (% Inhibition)” value is 80.2%.
In the case of `O=C([O-])c1ccccc1-c1c2cc(Br)c(=O)cc-2oc2[c]([Hg+])c([O-])c(Br)cc12.[Na+].[Na+].[OH-]` [Mercurochrome], the IC50 at glCK (read-out: IC50 Absorbance Assay, 5 nM glCK, inhibitor up to 200 μM) came to 220 nM; in data set [1] (read-out: IC50 Luminescence Assay, Table 3, secondary assay comparison), 2060 nM. Moreover, the “Efficacy (% Inhibition)” value in data set [1] was 93.8%.
Consider `CCS(=O)(=O)CCn1c([N+](=O)[O-])cnc1C` [tinidazole], for which the “single course cure rates” value in the data set on giardiasis was 80–95%.
With `CCOC(=S)SSC(=S)OCC` [Bis(ethylxanthogen)], the “Efficacy (% Inhibition)” value in data set [1] is given as 82.3%.
Consider `O=C(O)[C@@H](S)[C@@H](S)C(=O)O` [Succimer], for which the concentration for half-maximal inhibition (IC50) at glCK stood at 540 nM; in data set [1] (setting [3]) it was 650 nM. Further, the “Efficacy (% Inhibition)” value in data set [1] came to 85.5%.
The matching figures for `C[C@@](Cc1ccc(O)c(O)c1)(NN)C(=O)O` [Carbidopa]: more than 200000 nM, 5800 nM and 79.4%.
The matching figures for `CC(C)(C)C(=O)OCOP(=O)(COCCn1cnc2c(N)ncnc21)OCOC(=O)C(C)(C)C` [Adefovir dipivoxil]: more than 200000 nM, 16300 nM and 83.6%.
With `CCN(CC)C(=S)S` [Ditiocarb], in data set [1], the “Efficacy (% Inhibition)” value was found to be 77.7%. Moreover, the “activity … (>30% reduction in ATP content)” value with Giardia is “active”.
As for `O=C1C2CC=CCC2C(=O)N1SC(Cl)(Cl)Cl` (stereo not drawn) [Captan], the IC50 at glCK was 470 nM; in data set [1] (setting [3]) it was 2590 nM. Moreover, the “Efficacy (% Inhibition)” value in data set [1] came to 88.6%.
In the case of `Oc1cc2c(cc1O)[C@H]1c3ccccc3CN[C@@H]1CC2` (racemic) [Dihydrexidine hydrochloride], the “Efficacy (% Inhibition)” value in data set [1] came to 82.9%.
The same measure, in the same setting: to `OC[C@H]1O[C@H]([S-])[C@H](O)[C@@H](O)[C@@H]1O.[Au+]` [Aurothioglucose] belongs 81.2%.
For `Oc1cccc(O)c1O` [Pyrogallol], the IC50 against glCK worked out at 2700 nM; in data set [1] (setting [3]), 16300 nM. For the same molecule, the “Efficacy (% Inhibition)” value in data set [1] was 77.4%.
On to `N.N.[Cl][Pt][Cl]` [Cisplatin], for which the “Efficacy (% Inhibition)” value in data set [1] was 88.2%.
Turning to `Cc1ncc([N+](=O)[O-])n1CCO` [metronidazole], in the data set with giardiasis, the “single course cure rates” value is reported as 80–95%.
As to `CCN(CC)C(=S)SSC(=S)N(CC)CC` [Disulfiram], the IC50 was determined as 1390 nM against glCK and 580 nM in data set [1] (setting [3]). Besides, the “anti-giardial activities in a mouse model” value in the data set with Giardia infection is “anti-giardial activities”. Further, in data set [1], the “Efficacy (% Inhibition)” value is on record as 90.5%. The “activity … (>30% reduction in ATP content)” value with Giardia is reported as “active”.
`Oc1ccc(C2CNCCc3c2cc(O)c(O)c3Cl)cc1` (stereo not drawn) [Fenoldopam]: the “Efficacy (% Inhibition)” value in data set [1] worked out at 84.5%.
On to `CN1CCc2cccc3c2[C@H]1Cc1ccc(O)c(O)c1-3` [Apomorphine hydrochloride hemihydrate], for which the IC50 is more than 200000 nM against glCK and 3260 nM in data set [1] (setting [3]). Moreover, in data set [1], the “Efficacy (% Inhibition)” value is on record as 89.4%.

B1: glCK (Giardia lamblia ATCC 50803) (protein)
chain: T1 sequence (A8BB85 1-316)
As usually defined, the Km is the substrate concentration at which the rate is half of its maximum. On to B1, for which the Km in data set [2] was 58.3 ± 2.4 µM.
